From PMC7857643 (ACS chemical biology, 2016)
Where a chain is given by its changes, count along the chain named. “And” between values parts separate entries of the source, which are not always exact repeats. Identical values can stand only once.

Assays:
[1] = test system: DU145 prostate cancer cells; assay: Cell viability / drug combination with etoposide in DU145 cells; type: cell-based, human
[2] = molecular target: T1, recombinant human TDP2 (REC hTDP2) (Homo sapiens, UniProt O95551); assay: Recombinant TDP2 assay; type: biochemical
T1 sequence (O95551 1-362): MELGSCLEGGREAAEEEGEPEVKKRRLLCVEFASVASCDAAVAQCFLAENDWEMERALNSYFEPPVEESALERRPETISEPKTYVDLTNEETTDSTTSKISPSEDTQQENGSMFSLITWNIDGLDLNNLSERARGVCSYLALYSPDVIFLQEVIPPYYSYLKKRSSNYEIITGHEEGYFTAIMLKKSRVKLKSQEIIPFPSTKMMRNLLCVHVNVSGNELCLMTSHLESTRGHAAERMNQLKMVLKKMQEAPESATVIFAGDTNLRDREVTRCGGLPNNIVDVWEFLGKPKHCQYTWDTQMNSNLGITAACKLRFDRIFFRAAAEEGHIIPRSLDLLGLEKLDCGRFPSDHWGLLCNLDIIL

[3] = molecular target: T2, mTDP2 WT (Mus musculus, UniProt Q9JJX7); assay: Recombinant TDP2 assay, mouse TDP2 wild type; type: biochemical
T2 sequence (Q9JJX7 1-370): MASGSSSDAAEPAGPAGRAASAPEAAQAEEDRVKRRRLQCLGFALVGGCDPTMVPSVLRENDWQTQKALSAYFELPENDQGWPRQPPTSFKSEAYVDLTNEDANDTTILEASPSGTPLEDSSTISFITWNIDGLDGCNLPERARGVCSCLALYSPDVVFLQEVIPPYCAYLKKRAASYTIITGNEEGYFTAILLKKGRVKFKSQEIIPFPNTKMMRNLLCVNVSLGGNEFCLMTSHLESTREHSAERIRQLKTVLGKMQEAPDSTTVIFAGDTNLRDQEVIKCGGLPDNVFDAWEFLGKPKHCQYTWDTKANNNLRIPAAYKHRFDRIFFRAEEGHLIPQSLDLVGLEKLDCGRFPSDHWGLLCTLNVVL

[4] = molecular target: T3, mTDP2 5M (Q278R, I281T, K282R, P318T, Y321C) (Mus musculus, UniProt Q9JJX7, I281T/K282R/P318T/Q278R/Y321C); assay: Recombinant TDP2 assay, mouse TDP2 5M mutant; type: biochemical
T3 sequence (Q9JJX7 1-370 Q278R/I281T/K282R/P318T/Y321C): T2 sequence (Q9JJX7 1-370) with Q278R, I281T, K282R, P318T, Y321C

[5] = molecular target: T4, mTDP2 8M (5M + E242G, S244A, R316G) (Mus musculus, UniProt Q9JJX7, E242G/I281T/K282R/P318T/Q278R/R316G/S244A/Y321C); assay: Recombinant TDP2 assay, mouse TDP2 8M mutant; type: biochemical; settings: IC50 mTDP2 8M, mouse TDP2 with eight human mutations
T4 sequence (Q9JJX7 1-370 E242G/S244A/Q278R/I281T/K282R/R316G/P318T/Y321C): T2 sequence (Q9JJX7 1-370) with E242G, S244A, Q278R, I281T, K282R, R316G, P318T, Y321C

[6] = molecular target: T5, mTDP2 9M (8M + H323L) (Mus musculus, UniProt Q9JJX7, E242G/H323L/I281T/K282R/P318T/Q278R/R316G/S244A/Y321C); assay: biochemical
T5 sequence (Q9JJX7 1-370 E242G/S244A/Q278R/I281T/K282R/R316G/P318T/Y321C/H323L): T2 sequence (Q9JJX7 1-370) with E242G, S244A, Q278R, I281T, K282R, R316G, P318T, Y321C, H323L

[7] = molecular target: T6, recombinant human TDP2 (Homo sapiens, UniProt O95551); assay: Kinetics experiments; type: biochemical
T6 sequence (O95551 1-362): T1 sequence (O95551 1-362)
Summary of the method: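 Recombinant TDP2 at 10 pM was incubated at RT with 5, 10, 20 or 800 nM unlabeled TY19 substrate, spiked with 1 nM 32P-labeled TY19, with 0, 30, 50 or 150 nM test compound. Time-course reactions were resolved on 16% denaturing PAGE. Initial velocities from linear fits went into a Lineweaver–Burk plot.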

[8] = test system: zebrafish TDP2 (zTDP2); assay: Recombinant TDP2 assay, zebrafish TDP2; type: biochemical, D. rerio; settings: full-length zebrafish TDP2
[9] = test system: C. elegans TDP2 (cTDP2); assay: Recombinant TDP2 assay, C. elegans TDP2; type: biochemical; settings: full-length C. elegans TDP2
[10] = molecular target: T7, human cellular TDP2 in HT29 whole cell extracts (Homo sapiens, UniProt O95551); assay: TDP2 assay with whole cell extracts from HT29 cells; type: biochemical; settings: Supporting Information Figure 1
T7 sequence (O95551 1-362): T1 sequence (O95551 1-362)
Summary of the method: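 1 × 10^7 human cells were lysed 15 min on ice and spun at 12,000g for 10 min; protein was measured and extracts were stored at −80 °C. Extract at 10–20 μg/mL (30–40% cleavage) was incubated with 1 nM 32P-labeled 5′-phosphotyrosyl 18-mer DNA and test compound for 15 min at RT in pH 7.5 Tris/KCl/MgCl2 buffer. Products were run on 16% denaturing PAGE and quantified by densitometry.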

[11] = molecular target: native endogenous avian TDP2 in DT40 whole cell extracts (Gallus gallus, UniProt F1NW29); assay: TDP2 assay with DT40 whole cell extracts; type: biochemical, chicken; settings: Supporting Information Figure 1
Chain of native endogenous avian TDP2 in DT40 whole cell extracts (F1NW29 whole entry): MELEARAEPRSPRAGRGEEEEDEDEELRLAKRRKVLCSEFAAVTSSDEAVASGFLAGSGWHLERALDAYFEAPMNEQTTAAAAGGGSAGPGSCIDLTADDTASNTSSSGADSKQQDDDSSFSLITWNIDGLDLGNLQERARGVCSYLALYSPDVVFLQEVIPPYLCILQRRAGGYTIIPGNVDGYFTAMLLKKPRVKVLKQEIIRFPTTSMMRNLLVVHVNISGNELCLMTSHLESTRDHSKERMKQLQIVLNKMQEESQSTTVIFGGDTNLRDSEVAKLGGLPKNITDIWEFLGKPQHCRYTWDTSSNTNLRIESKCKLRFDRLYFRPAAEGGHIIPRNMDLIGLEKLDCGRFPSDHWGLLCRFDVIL

[12] = test system: DT40 avian lymphoblastoid cells; assay: Drug combination with etoposide in DT40 cells; type: cell-based, chicken
[13] = test system: TK6 human lymphoblastoid cells (TK6 WT); assay: Drug combination with etoposide in TK6 cells; type: cell-based; settings: increasing concentrations of ETP
Summary of the method: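 TK6 wild-type lymphoblastoid cells seeded at 10,000 cells/well and exposed continuously to the test compound combined with increasing etoposide concentrations for 72 h, in triplicate. ATPlite luminescence read at 72 h after 5 min incubation. Viability was expressed as a percentage of the ATP level in untreated cells.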

[14] = test system: TK6 TDP2 KO cells; assay: Drug combination with etoposide in TK6 TDP2 KO cells; type: cell-based, human
[15] = test system: DT40 hTDP2 cells; assay: Drug combination in TDP2 knockout DT40 cells complemented with human TDP2; type: cell-based, chicken
Summary of the method: (§1)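 DT40 cells (TDP2-knockout, with or without human TDP2 complementation) seeded at 200 cells/well and exposed continuously to the test compound plus etoposide (or camptothecin) across concentration ranges for 72 h, in triplicate. Viability read at 72 h by ATPlite luminescence after 5 min. Viability was the ATP level of treated cells over untreated cells × 100.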

[16] = test system: DT40 TDP2 KO cells; assay: Drug combination with etoposide in DT40 TDP2 KO cells; type: cell-based, chicken
Summary of the method: as §1

With `COc1cc([C@@H]2c3cc4c(cc3[C@@H](O[C@@H]3O[C@@H]5CO[C@@H](C)O[C@H]5[C@H](O)[C@H]3O)[C@H]3COC(=O)[C@H]23)OCO4)cc(OC)c1O` [ETP, etoposide, reference compound] the “cells killed by ETP by itself” value ([1]; 1 μM ETP alone) was “around 50%”.

With `O=c1nc2n(-c3ccccc3)c3ccccc3cc-2c(=O)[nH]1` [Compound 5, 10-Phenylpyrimido[4,5-b]quinoline-2,4(3H,10H)-dione] the “additional loss of potency against hTDP2” value ([2]; 5 relative to 4 (chloro removed)) was 18 fold.

In the case of `N#Cc1ccc2cc3c(=O)[nH]c(=O)nc-3n(-c3cccc(-c4nnn[nH]4)c3)c2c1` [Compound 1, 2,4-Dioxo-10-[3-(1H-tetrazol-5-yl)phenyl]pyrimido[4,5-b]-quinoline-8-carbonitrile], the IC50 [3] is reported as over 111000 nM, the IC50 [4] is reported as 1200 ± 100 nM and the IC50 [5] is reported as 710 nM and 580 nM. For the same molecule, the IC50 [6] was 29 ± 10 nM, the kcat ([7]; 30 nM of 1) was 2.75 s⁻¹ and the kcat ([7]; 50 nM of 1) was 2.71 s⁻¹. For the same molecule, the kcat ([7]; 150 nM of 1) was 3.03 s⁻¹, the “mode of inhibition of hTDP2” value ([7]; Lineweaver double-reciprocal plot) was “competitive inhibitor” and the “resistance of zTDP2 to the drug” value [8] was “at least 3 orders of magnitude”. For the same molecule, the “resistance of cTDP2 to the drug” value [9] was “at least 3 orders of magnitude”, the “activity against human cellular TDP2 in HT29 whole cell extracts” value [10] was “confirmed” and the “activity against native endogenous avian TDP2 in DT40 whole cell extracts” value [11] was “active”. For the same molecule, the “synergy with ETP” value [1] was “synergistic effect”, the “combination effect with ETP” value ([1]; 5 μM ETP) was “supra-additive effect” and the “cells killed in combination with ETP” value ([1]; 1 in combination with 1 μM of ETP) was “over 90%”. The cytotoxicity by itself ([1]; up to 50 μM, 72 h) was “not cytotoxic”, the “synergy with ETP” value [12] was “showed synergy” and the “combination effect with ETP” value [13] was “supra-additive effect”. For the same molecule, the “synergy with ETP” value [14] was “synergy was not observed”, the synergy with camptothecin ([15]; ETP replaced by camptothecin, Supporting Information Figure 4) was “not observed” and the “synergy with ETP” value ([15]; increasing concentrations of ETP) was “synergistic effect”. For the same molecule, the “synergy with ETP” value [16] was “synergy was greatly reduced”.

For `O=c1nc2n(-c3ccc(O)cc3)c3cc(Cl)ccc3cc-2c(=O)[nH]1` [Compound 4, 8-Chloro-10-(4-hydroxyphenyl)pyrimido[4,5-b]quinoline-2,4-dione], the “decrease of potency against hTDP2” value ([2]; 4 relative to 2 (cyano replaced by chloro)) was 27 fold.

With `N#Cc1ccc2cc3c(=O)[nH]c(=O)nc-3n(-c3ccccc3)c2c1` [Compound 3, 2,4-Dioxo-10-phenyl-pyrimido[4,5-b]quinoline-8-carbonitrile] the “synergy with ETP” value [1] was “synergistic effect”.
